Activity calls are given as the source filed them. The rule behind the calls is not given here.
How the values were obtained:
[1] = test system: Calvarial osteoblast; assay: Induction of osteoblastogenesis in mouse calvarial osteoblasts assessed as increase in expression of ALP gene at 100 pM by qPCR analysis relative to control; assay type: functional, cell-based
[2] = test system: Mus musculus; assay: Inhibition of osteoclastogenesis in ovariectomized BALB/c mouse model assessed as increase in OPG/RANKL ratio at 1 mg/kg/day, po qd for 8 weeks by qPCR analysis; assay type: functional, organism-based
[3] = test system: Mus musculus; assay: Antiosteoporotic activity in ovariectomized BALB/c mouse model assessed as restoration of ovariectomy-induced reduction in bone volume/trabecular volume at 1 mg/kg/day, po qd for 8 weeks (reference value: 0.45+/-0.07%); assay type: functional, Trabecula; parameters: scale not given: the % may be the effect or the level left
[4] = test system: Mus musculus; assay: Induction of new bone formation in ovariectomized BALB/c mouse model assessed as increase in mineral apposition rate at 10 mg/kg/day, po qd for 8 weeks by bone histomorphometry analysis (Rvb =0.11 um/day); assay type: functional
[5] = Stimulation of alkaline phosphatase activity in mouse calvarial osteoblasts after 48 hrs by spectrophotometric analysis
In short: (§1)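 Calvarial osteoblasts were exposed to compounds over 1 pM to 1 µM. ALP activity was read spectrophotometrically as optical density at 405 nm. Results were expressed as % ALP activity, with EC50 and Emax derived from the concentration series.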

[6] = test system: Calvarial osteoblast; assay: Induction of osteoblastogenesis in mouse calvarial osteoblasts assessed as increase in RUNX2 expression at 100 pM to 10 nM by Western blotting analysis; assay type: functional, cell-based
[7] = test system: Mus musculus; assay: Antiosteoporotic activity in ovariectomized BALB/c mouse model assessed as restoration of ovariectomy-induced reduction in bone volume/trabecular volume at 10 mg/kg/day, po qd for 8 weeks (reference value: 0.45+/-0.07%); assay type: functional, Trabecula; parameters: scale not given: the % may be the effect or the level left
[8] = test system: Calvarial osteoblast; assay: Induction of osteoblastogenesis in mouse calvarial osteoblasts assessed as increase in expression of RUNX2 gene at 100 pM by qPCR analysis relative to control; assay type: functional, cell-based
[9] = test system: Mus musculus; assay: Inhibition of osteoclastogenesis in ovariectomized BALB/c mouse model assessed as suppression of RANK gene expression at 5 to 10 mg/kg/day, po qd for 8 weeks by qPCR analysis; assay type: functional, organism-based
[10] = test system: Mus musculus; assay: Antiosteoporotic activity in ovariectomized BALB/c mouse model assessed as restoration of ovariectomy-induced reduction in bone volume/trabecular volume at 5 mg/kg/day, po qd for 8 weeks (reference value: 0.45+/-0.07%); assay type: functional, Trabecula; parameters: scale not given: the % may be the effect or the level left
[11] = test system: Mus musculus; assay: Induction of osteoblast differentiation in ovariectomized BALB/c mouse model assessed as upregulation of COL1 mRNA expression po administered qd for 8 weeks by qPCR analysis; assay type: functional, organism-based
[12] = test system: Mus musculus; assay: Induction of new bone formation in ovariectomized BALB/c mouse model assessed as increase in mineral apposition rate at 5 mg/kg/day, po qd for 8 weeks by bone histomorphometry analysis (Rvb =0.11 um/day); assay type: functional
[13] = test system: Mus musculus; assay: Induction of osteoblast differentiation in ovariectomized BALB/c mouse model assessed as upregulation of RUNX2 mRNA expression po administered qd for 8 weeks by qPCR analysis; assay type: functional, organism-based
[14] = test system: Mus musculus; assay: Inhibition of osteoclastogenesis in ovariectomized BALB/c mouse model assessed as suppression of RANK gene expression at 1 mg/kg/day, po qd for 8 weeks by qPCR analysis; assay type: functional, organism-based
[15] = test system: Calvarial osteoblast; assay: Induction of osteoblastogenesis in mouse calvarial osteoblasts assessed as increase in BMP2 expression at 100 pM to 10 nM by Western blotting analysis; assay type: functional, cell-based
[16] = test system: Calvarial osteoblast; assay: Induction of osteoblastogenesis in mouse calvarial osteoblasts assessed as increase in expression of osteocalcin gene at 100 pM to 10 nM by qPCR analysis relative to control; assay type: functional
[17] = test system: Mus musculus; assay: Induction of osteoblast differentiation in ovariectomized BALB/c mouse model assessed as upregulation of BMP2 mRNA expression at 1 mg/kg/day, po qd for 8 weeks by qPCR analysis; assay type: functional, organism-based
[18] = test system: Mus musculus; assay: Inhibition of osteoclastogenesis in ovariectomized BALB/c mouse model assessed as suppression of TRAP gene expression at 5 to 10 mg/kg/day, po qd for 8 weeks by qPCR analysis; assay type: functional, organism-based
[19] = Cytotoxicity against mouse calvarial osteoblasts assessed as cell viability at 1 pM to 1 uM after 48 hrs by MTT assay; assay type: cell-based; conditions: calvarial osteoblast
[20] = test system: Mus musculus; assay: Antiosteoporotic activity in ovariectomized BALB/c mouse model assessed as restoration of ovariectomy-induced increase in structural model index at 5 mg/kg/day, po qd for 8 weeks; assay type: functional, organism-based
[21] = test system: Mus musculus; assay: Antiosteoporotic activity in ovariectomized BALB/c mouse model assessed as restoration of ovariectomy-induced reduction in trabecular number at 5 mg/kg/day, po qd for 8 weeks (reference value: 0.12+/-0.02 /mm); assay type: functional, Trabecula
[22] = test system: Mus musculus; assay: Induction of new bone formation in ovariectomized BALB/c mouse model assessed as increase in bone formation rate at 1 mg/kg/day, po qd for 8 weeks by bone histomorphometry analysis (Rvb =0.10 um'3/um'2/day); assay type: functional
[23] = test system: Mus musculus; assay: Antiosteoporotic activity in ovariectomized BALB/c mouse model assessed as restoration of ovariectomy-induced increase in structural model index at 10 mg/kg/day, po qd for 8 weeks; assay type: functional, organism-based
[24] = species: Mus musculus; assay: Stimulation of alkaline phosphatase activity in mouse calvarial osteoblasts at 1 pM to 1 uM after 48 hrs by spectrophotometric analysis relative to nifedipine
[25] = test system: Mus musculus; assay: Antiosteoporotic activity in ovariectomized BALB/c mouse model assessed as restoration of ovariectomy-induced increase in trabecular separation at 5 mg/kg/day, po qd for 8 weeks (reference value: 0.99+/-0.08mm); assay type: functional, Trabecula
[26] = test system: Mus musculus; assay: Antiosteoporotic activity in ovariectomized BALB/c mouse model assessed as restoration of ovariectomy-induced increase in trabecular separation at 10 mg/kg/day, po qd for 8 weeks (reference value: 0.99+/-0.08mm); assay type: functional, Trabecula
[27] = test system: Mus musculus; assay: Hepatotoxicity against BALB/c mouse assessed as morphological changes at 1 to 10 mg/kg/day, po after 2 months; assay type: toxicity, organism-based; parameters: route oral; conditions: in vivo
[28] = test system: Mus musculus; assay: Induction of new bone formation in ovariectomized BALB/c mouse model assessed as increase in mineral apposition rate at 1 mg/kg/day, po qd for 8 weeks by bone histomorphometry analysis (Rvb =0.11 um/day); assay type: functional
[29] = test system: Mus musculus; assay: Induction of osteoblast differentiation in ovariectomized BALB/c mouse model assessed as upregulation of COL1 mRNA expression at 1 mg/kg/day, po qd for 8 weeks by qPCR analysis; assay type: functional, organism-based
[30] = species: Mus musculus; assay: Stimulation of alkaline phosphatase activity in mouse calvarial osteoblasts at 1 pM to 1 uM after 48 hrs by spectrophotometric analysis; in short: as §1
[31] = test system: Calvarial osteoblast; assay: Induction of osteoblastogenesis in mouse calvarial osteoblasts assessed as increase in COL1 expression at 100 pM to 10 nM by Western blotting analysis; assay type: functional, cell-based
[32] = test system: Mus musculus; assay: Induction of osteoblast differentiation in ovariectomized BALB/c mouse model assessed as upregulation of RUNX2 mRNA expression at 1 mg/kg/day, po qd for 8 weeks by qPCR analysis; assay type: functional, organism-based
[33] = test system: Mus musculus; assay: Antiosteoporotic activity in ovariectomized BALB/c mouse model assessed as restoration of ovariectomy-induced reduction in trabecular number at 10 mg/kg/day, po qd for 8 weeks (reference value: 0.12+/-0.02 /mm); assay type: functional, Trabecula

SMILES: CCOC(=O)C1=C(C)NC2=C(C(=O)CCC2)C1c1cc(C(C)CC)c2oc(=O)c(C(=O)OC)cc2c1 (stereo not drawn)
- Activity [1]: Active
- inhibition [2]: Active
- Activity [3]: 2.85%
- Activity [4]: 0.276 micrometer/day
- EC50 [5]: 1170 nM
- Activity [6]: Active
- Activity [7]: 2.07%
- Activity [8]: Active
- inhibition [9]: Active
- Activity [10]: 2.33%
- Activity [11]: Dose-dependent effect
- Activity [12]: 0.294 micrometer/day
- Activity [13]: Dose-dependent effect
- inhibition [14]: Active
- Activity [15]: Active
- fold change (FC) [16]: 1.5
- Activity [17]: Active
- inhibition [18]: Active
- Activity [19]: Non-toxic
- Activity [20]: Active
- Activity [21]: 0.3 /millimeter
- Activity [22]: 0.37 um3/um2/day
- Activity [23]: Active
- Activity [24]: 32%
- Activity [25]: 0.72 mm
- Activity [26]: 0.68 mm
- Activity [27]: Non-toxic
- Activity [28]: 0.291 micrometer/day
- Activity [29]: Active
- Activity [30]: 80%
- Activity [31]: Active
- Activity [32]: Active
- Activity [33]: 0.32 /millimeter

Source: ChEMBL document CHEMBL2311419, “Discovery of coumarin-dihydropyridine hybrids as bone anabolic agents” (J Med Chem, 2013)
